Bioassay records (PubChem BioAssay)
Most compounds without a hit are left out; they make up all but 1.8% or so of the library.
NPY-Y2 PAM-ag = human NPY-Y2 potentiation or agonism, primary screen; P49146; cells expressing NPY-Y2, potentiator/agonist read-out; activation, % at 3.6 µM; hit rate 0.45% among 220,000; AID 1359; in the data active = activation above about 27%;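 note: cells stimulated with NPY near EC25 plus isoproterenol at EC100; 0% = vehicle plus submaximal agonist and 100% = vehicle plus saturating agonist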
NPY-Y1 PAM-ag = human NPY-Y1 potentiation or agonism, primary screen; P25929; NPY-Y1 expressing cells, potentiator/agonist activation; activation, % at 3.6 µM; hit rate 0.37% among 220,000; AID 1304; in the data active = activation above about 33%, passing the limit was not always enough;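 note: cells stimulated with NPY at EC10 then isoproterenol at EC100; 0% = low agonist plus stimulus and 100% = saturating agonist plus stimulus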
Target sequence (P25929 whole entry, looked up): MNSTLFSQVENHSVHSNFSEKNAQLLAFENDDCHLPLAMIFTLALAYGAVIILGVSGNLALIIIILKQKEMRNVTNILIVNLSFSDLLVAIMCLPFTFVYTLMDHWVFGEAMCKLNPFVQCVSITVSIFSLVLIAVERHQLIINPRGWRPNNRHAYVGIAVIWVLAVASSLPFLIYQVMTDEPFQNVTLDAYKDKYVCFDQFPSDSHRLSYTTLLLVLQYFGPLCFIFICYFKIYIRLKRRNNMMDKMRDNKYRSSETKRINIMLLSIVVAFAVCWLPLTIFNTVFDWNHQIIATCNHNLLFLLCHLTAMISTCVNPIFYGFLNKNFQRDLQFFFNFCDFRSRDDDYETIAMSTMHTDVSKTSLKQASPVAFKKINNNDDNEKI
NPY-Y1 antag = antagonists of human neuropeptide Y receptor Y1; P25929; HEK293-CNG Y1 cells, membrane potential fluorescence; NPY at EC95, then isoproterenol; inhibition, % at 3.6 µM; hit rate 1% among 200,000;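 active = inhibition above the campaign mean inhibition of all tested compounds plus 3 SD, cut at about 20% in these data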;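 note: 0% = DMSO wells given NPY plus isoproterenol and 100% = isoproterenol alone without NPY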
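Material: HEK293 Y1/CNG channel cell line | Also added: NPY (25 nM), isoproterenol (1 µM), Ro 20-1724 (25 µM) | Compound: One concentration, 3.6 µM, in 0.4% DMSO | Schedule: 3 h dye uptake, 1 h room-temperature compound, 45 min post-isoproterenol | Signal: Membrane-potential fluorescent dye readout | Read-out: % inhibition of NPY effect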
NPY-Y2 antag = NPY-Y2 (human) receptor antagonism | P49146 | NPY-Y2 expressing cells, antagonist mode | inhibition, % at 2.7 µM | hit rate 0.99% among 140,000; in the data active = inhibition above about 17%;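 note: 0% = vehicle with agonist challenge and 100% = reference antagonist with challenge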
* marks the source's active call; other numbers are inactive results; . = no result shown.

SMILES	NPY-Y2 PAM-ag	NPY-Y1 PAM-ag	NPY-Y1 antag	NPY-Y2 antag
CCOC(=O)C1(CCc2ccccc2)CCN(C(=O)c2cc(C)nc(C)n2)CC1	7	4	1	.
Cc1nc(N2CCCCC2)sc1C(=O)c1ccc(Cl)c([N+](=O)[O-])c1	47*	48*	-11	.
Cc1cccc(/C(N)=N/OC(=O)CCCN2C(=O)c3ccccc3C2=O)c1	-18	-30	29*	8
CCCCC(=O)NCCc1cc2c(OC)ccc(OC)c2[nH]c1=O	4	-9	-2	0
Cc1ccc(C(C(=O)NC2CCCC2)N(Cc2ccc3c(c2)OCO3)C(=O)c2snc(C(N)=O)c2N)cc1 (centres undefined)	6	-7	.	.
CCOc1cc(/C=N/N=C2/NC(=O)C(CC(=O)O)S2)ccc1OCc1ccccc1Cl (centres undefined)	-9	-2	4	.
CCc1nc2ccccc2c(C(=O)NCc2ccccc2)c1C	-16	-16	-1	.
COc1ccccc1C(=O)C1CCCN(C(=O)c2cccc(-n3cccn3)c2)C1 (centres undefined)	-12	-20	0	.
CNC(=O)CCCCC(=O)N/N=C/c1ccc(Cl)cc1Cl	8	2	.	.
Cc1nn(-c2ccccc2)c(/N=C/c2ccccc2O)c1-c1ccccc1	23	5	-3	15
CN=c1scc(-c2ccccc2F)n1/N=C/c1ccc(O)c(O)c1O	29*	42*	-1	.
CCOc1cc(N2CCOCC2)c(OCC)cc1NC(=O)CN1C(=O)NC2(CCc3ccccc32)C1=O (centres undefined)	3	5	-1	6
Cc1cc(=O)[nH]c(SCC(=O)NCCC2=CCCCC2)n1	4	-16	-1	.
CCOC(=O)C1(Cc2cccc(OC)c2)CCN(Cc2cccc3c2OCO3)CC1	-32	-9	21*	.
CCOc1ccc(C(C)=O)cc1CN1C(=O)NC(C)(C2CC2)C1=O (centres undefined)	2	-2	5	.
CC(C)(C)NC(=S)NCC1CC1	-19	-6	.	.
CCOC(=O)CSc1ccc(C(=O)Nc2ccc(OC)cc2)cn1	37*	75*	-4	.
Cc1ccccc1Nc1c(-c2cccnc2)nc2cccc(C)n12	29*	39*	-2	.
CC(C)(C(=O)c1ccccc1)/[N+]([O-])=C/c1ccc(Br)cc1	6	1	8	1
NC(=O)CN(c1ccc(Cl)cc1)S(=O)(=O)c1ccccc1	-4	-21	3	3
CCc1ccc(NC(=O)CCNS(=O)(=O)c2cccc3nonc23)cc1	12	14	-5	0
Cc1ccc(C)c(Nc2ncnc(N)c2[N+](=O)[O-])c1	13	15	-2	1
CCOC(=O)N1CCN(CC(O)COCc2ccccc2)CC1 (centres undefined)	5	6	4	3
CCOC(=O)c1c(NC(=S)N2CCN(C)CC2)sc2c1CCN(C(=O)OCC)C2	-21	-43	.	.
Cc1cccc(C(=O)N[C@H](C(=O)Nc2nc3ccc(S(C)(=O)=O)cc3s2)C(C)C)c1	-3	-15	3	.
SMILES	NPY-Y2 PAM-ag	NPY-Y1 PAM-ag	NPY-Y1 antag	NPY-Y2 antag
O=C(COc1ccc([N+](=O)[O-])cc1)N(Cc1ccccc1)Cc1ccccc1	-8	-16	21*	23*
Cc1ccc(-n2nnnc2-c2cnoc2-c2cccc(F)c2)cc1	-2	4	2	7
O=C(COc1ccc2ccccc2c1)N/N=C/C1CC=CCC1 (centres undefined)	-10	-23	2	9
Cc1cccc(OCc2nc(C#N)c(N3CC(C)CC(C)C3)o2)c1 (centres undefined)	-26	-37	56*	18*
Cc1nn(-c2cc(N3CCCCCC3)ccc2[N+](=O)[O-])c(=O)c2ccccc12	41*	85*	-13	1
O=C(CC1CCCCC1)OCn1nnc2ccccc2c1=O	103*	107*	0	1
Cc1ccc(CN2CC(C(=O)Nc3ccc(F)c([N+](=O)[O-])c3)CC2=O)cc1 (centres undefined)	70*	81*	-10	.
Cc1ccc(CNC(=O)/C=C/c2ccccc2Cl)cc1	-14	-25	31*	12
Cc1ccc(-c2nnc(SCc3ccc(C#N)cc3)n2Cc2ccco2)cc1	-12	0	21*	20*
COC(=O)Nc1ccc(S(=O)(=O)N2CCC(C(=O)NC3CCCCC3)CC2)cc1	-11	-17	-2	.
Cn1c(C(=O)O)c(CC(=O)N2CCC(Cc3ccccc3)CC2)c2ccccc21	-12	-23	7	2
CN(Cc1ccccc1)c1ncc(C=O)s1	9	-3	6	.
CC(=O)Nc1ccc(NS(=O)(=O)c2cc(Cl)ccc2Cl)cc1	-12	-10	.	.
Nc1nc(Nc2ccccc2)nc2ccccc12	68*	73*	-9	5
N#Cc1nc(COc2ccc(Cl)cc2)oc1N1CCN(Cc2ccccc2)CC1	-37	-49	34*	32*
CC1CCCC(NC(=O)C2c3ccccc3C(=O)N2Cc2cccs2)C1C (centres undefined)	-23	-18	35*	25*
CCC(c1nnnn1C(C)(C)C)N1CCN(C2CCCC2)CC1 (centres undefined)	2	-5	1	4
O=C(COc1ccc(Cl)cc1)NCCSCc1cccc(Cl)c1	-20	-31	11	17*
COc1ccc(C)cc1NS(=O)(=O)c1ccc(NC(=O)CN(c2cc([N+](=O)[O-])ccc2C)S(C)(=O)=O)cc1	27*	40*	-9	-3
C=CCc1ccccc1OCC(O)CN(CC)CC (centres undefined)	89*	103*	-15	2
CC(C)(C)n1nnnc1C(c1ccc(C(F)(F)F)cc1)N(Cc1ccc(F)cc1)Cc1ccco1 (centres undefined)	-31	-8	32*	26*
CC(=O)N(C)c1ccc(NS(=O)(=O)c2cc(Cl)ccc2Cl)cc1	-29	-12	21*	.
CCn1c2ccccc2c2cc(NC(=O)c3cc(OC)cc(OC)c3)ccc21	4	-6	4	4
Cc1ccccc1NC1C=CS(=O)(=O)C1 (centres undefined)	107*	22	1	0
CCOc1cccc2sc(NN)nc12	32	38*	-9	.
SMILES	NPY-Y2 PAM-ag	NPY-Y1 PAM-ag	NPY-Y1 antag	NPY-Y2 antag
Cc1ccc2nc(SC(C)C(=O)N3CC(C)OC(C)C3)[nH]c2c1 (centres undefined)	-11	12	21*	.
N#Cc1cccc(C#N)c1Oc1ccc(N)cc1	-3	5	.	.
O=[N+]([O-])c1ccc(C2CCCC/C2=N/OCc2ccccc2F)c([N+](=O)[O-])c1 (centres undefined)	-32	-34	21*	18*
COc1cccc2sc(N(CCN(C)C)C(=O)/C=C/c3cccs3)nc12	100*	98*	-7	.
Cc1ccc(-n2nnnc2SCC(=O)Nc2ccccc2N2CCCCC2)cc1C	-5	10	48*	28*
CCc1cccc(NC(=O)c2cc(S(=O)(=O)N(C)C)ccc2N2CCCC2)c1	-3	-1	4	.
COc1cccc(C(=O)NCc2cn3ccsc3n2)c1	98*	72*	-10	-1
